{"source": "ChEMBL document CHEMBL1129341", "about": "“New neplanocin analogues. 6. Synthesis and potent antiviral activity of 6'-homoneplanocin A1” (J Med Chem, 1996)", "key": {"[1]": {"tested_on": "HeLa", "assay": "Cytotoxic activity against Polio-1 virus in HeLa Cells", "type": "functional", "conditions": "Homo sapiens", "in_short": "(§1)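 Antiviral screen in cell culture (HeLa, HEL, E6SM or Vero, per line). IC50 is the concentration that reduces virus-induced cytopathogenicity by 50%.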"}, "[2]": {"tested_on": "E6SM", "assay": "Cytotoxic activity against VSV virus in E6SM Cells", "type": "functional", "conditions": "Homo sapiens", "in_short": "as §1"}, "[3]": {"tested_on": "E6SM", "assay": "Cytotoxic activity against TK-HSV-1 (B2006) virus in E6SM Cells", "type": "functional", "conditions": "Homo sapiens"}, "[4]": {"tested_on": "Vero", "assay": "Cytotoxic activity against Reo-1 virus in Vero Cells", "type": "functional", "conditions": "Chlorocebus sabaeus"}, "[5]": {"tested_on": "E6SM", "assay": "Cytotoxic activity against HSV-2 (G) virus in E6SM Cells", "type": "functional", "conditions": "Homo sapiens"}, "[6]": {"tested_on": "HEL", "assay": "Cytotoxic activity against HCMV(Davis) virus in HEL Cells", "type": "functional", "conditions": "Homo sapiens"}, "[7]": {"tested_on": "Vero", "assay": "Cytotoxic activity against PV-3 virus in Vero Cells", "type": "functional", "conditions": "Chlorocebus sabaeus"}, "[8]": {"tested_on": "Vero", "assay": "Cytotoxic activity against cell morphology in Vero Cells", "type": "functional", "conditions": "Chlorocebus sabaeus", "in_short": "(§2)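 Host cells under the conditions of the antiviral assays (E6SM, HeLa or Vero, per line). Cytotoxic concentration is the one causing microscopic alteration of normal cell morphology in about 50% of cells.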"}, "[9]": {"tested_on": "Vero", "assay": "Inhibitory activity against virus plaque formation (PV-3) in Vero cells", "type": "functional, cell-based", "conditions": "Chlorocebus sabaeus", "in_short": "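Poliovirus type 3 in Vero cells. IC50 is the concentration that reduces virus plaque formation by 50%.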"}, "[10]": {"tested_on": "HEL", "assay": "Cytotoxic activity against cell growth in HEL Cells", "type": "functional", "conditions": "Homo sapiens", "in_short": "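HEL cell cultures. CC50 is the concentration that reduces cell growth by 50%.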"}, "[11]": {"tested_on": "Vero", "assay": "Inhibitory activity against virus-induced cytopathogenicity (VSV)in Vero cells", "type": "functional, cell-based", "conditions": "Chlorocebus sabaeus", "in_short": "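Vesicular stomatitis virus in Vero cells. IC50 is the concentration that reduces virus-induced cytopathogenicity by 50%.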"}, "[12]": {"tested_on": "Vero", "assay": "Cytotoxic activity against Sindbis virus in Vero Cells", "type": "functional", "conditions": "Chlorocebus sabaeus"}, "[13]": {"tested_on": "HEL", "assay": "Cytotoxic activity against TK-VZV (YS/R) virus in HEL Cells", "type": "functional", "conditions": "Homo sapiens"}, "[14]": {"tested_on": "Vero", "assay": "Cytotoxic activity towards viable cells in Vero cells", "type": "functional", "conditions": "Chlorocebus sabaeus", "in_short": "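Vero cells. CC50 is the concentration that reduces the number of viable cells by 50%.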"}, "[15]": {"tested_on": "HeLa", "assay": "Cytotoxic activity against Coxsackie B4 virus in HeLa Cells", "type": "functional", "conditions": "Homo sapiens"}, "[16]": {"tested_on": "HEL", "assay": "Cytotoxic activity against HCMV (AD-169) virus in HEL Cells", "type": "functional", "conditions": "Homo sapiens"}, "[17]": {"tested_on": "Vero", "assay": "Cytotoxic activity against Tacaribe virus in Vero Cells", "type": "functional", "conditions": "Chlorocebus sabaeus", "in_short": "as §1"}, "[18]": {"tested_on": "E6SM", "assay": "Cytotoxic activity against cell morphology in E6SM Cells", "type": "functional", "conditions": "Homo sapiens", "in_short": "as §2"}, "[19]": {"tested_on": "HeLa", "assay": "Cytotoxic activity against VZV virus in HeLa Cells", "type": "functional", "conditions": "Homo sapiens"}, "[20]": {"tested_on": "HEL", "assay": "Cytotoxic activity against VZV (OKA) virus in HEL Cells", "type": "functional", "conditions": "Homo sapiens", "in_short": "as §1"}, "[21]": {"tested_on": "HEL", "assay": "Cytotoxic activity against TK-VZV (07/1) virus in HEL Cells", "type": "functional", "conditions": "Homo sapiens"}, "[22]": {"tested_on": "Vero", "assay": "Cytotoxic activity against forest virus in Vero Cells", "type": "functional", "conditions": "Chlorocebus sabaeus", "in_short": "as §1"}, "[23]": {"tested_on": "Vero", "assay": "Cytotoxic activity against Junin virus in Vero Cells", "type": "functional", "conditions": "Chlorocebus sabaeus", "in_short": "as §1"}, "[24]": {"tested_on": "HeLa", "assay": "Cytotoxic activity against cell morphology in HeLa Cells", "type": "functional", "conditions": "Homo sapiens", "in_short": "as §2"}, "[25]": {"tested_on": "E6SM", "assay": "Cytotoxic activity against vaccinia virus in E6SM Cells", "type": "functional", "conditions": "Homo sapiens", "in_short": "as §1"}, "[26]": {"tested_on": "HEL", "assay": "Cytotoxic activity against VZV (YS) virus in HEL Cells", "type": "functional", "conditions": "Homo sapiens"}, "[27]": {"tested_on": "E6SM", "assay": "Cytotoxic activity against HSV-1(KOS) virus in E6SM Cells", "type": "functional", "conditions": "Homo sapiens", "in_short": "as §1"}, "[28]": {"assay": "Inhibitory activity against S-adenosyl-L-homocysteine hydrolase from rabbit erythrocytes"}}}
{"smiles": "Nc1ncnc2c1ncn2[C@@H]1C=C(CCO)[C@@H](O)[C@H]1O", "values": [{"measurement": "CC50", "setting": "[1]", "result": "> 200", "unit": "µg/mL"}, {"measurement": "CC50", "setting": "[2]", "result": 1, "unit": "µg/mL"}, {"measurement": "CC50", "setting": "[3]", "result": "> 400", "unit": "µg/mL"}, {"measurement": "CC50", "setting": "[4]", "result": 70, "unit": "µg/mL"}, {"measurement": "CC50", "setting": "[5]", "result": "> 400", "unit": "µg/mL"}, {"measurement": "CC50", "setting": "[6]", "result": 0.5, "unit": "µg/mL"}, {"measurement": "CC50", "setting": "[7]", "result": 2, "unit": "µg/mL"}, {"measurement": "CC50", "setting": "[8]", "result": "> 400", "unit": "µg/mL"}, {"measurement": "IC50", "setting": "[9]", "result": 0.35, "unit": "µg/mL"}, {"measurement": "CC50", "setting": "[10]", "result": "> 50", "unit": "µg/mL"}, {"measurement": "IC50", "setting": "[11]", "result": 1, "unit": "µg/mL"}, {"measurement": "CC50", "setting": "[12]", "result": "> 400", "unit": "µg/mL"}, {"measurement": "CC50", "setting": "[13]", "result": "> 50", "unit": "µg/mL"}, {"measurement": "CC50", "setting": "[14]", "result": "> 500", "unit": "µg/mL"}, {"measurement": "CC50", "setting": "[15]", "result": "> 200", "unit": "µg/mL"}, {"measurement": "CC50", "setting": "[16]", "result": 0.15, "unit": "µg/mL"}, {"measurement": "CC50", "setting": "[17]", "result": 20, "unit": "µg/mL"}, {"measurement": "CC50", "setting": "[18]", "result": "> 400", "unit": "µg/mL"}, {"measurement": "CC50", "setting": "[19]", "result": 0.7, "unit": "µg/mL"}, {"measurement": "CC50", "setting": "[20]", "result": "> 50", "unit": "µg/mL"}, {"measurement": "CC50", "setting": "[21]", "result": "> 50", "unit": "µg/mL"}, {"measurement": "CC50", "setting": "[22]", "result": "> 400", "unit": "µg/mL"}, {"measurement": "CC50", "setting": "[23]", "result": 5, "unit": "µg/mL"}, {"measurement": "CC50", "setting": "[24]", "result": "> 400", "unit": "µg/mL"}, {"measurement": "CC50", "setting": "[25]", "result": 0.1, "unit": "µg/mL"}, {"measurement": "CC50", "setting": "[26]", "result": "> 50", "unit": "µg/mL"}, {"measurement": "CC50", "setting": "[27]", "result": "> 400", "unit": "µg/mL"}]}
{"smiles": "Nc1nccc2c1ncn2[C@@H]1C=C(CCO)[C@@H](O)[C@H]1O", "values": [{"measurement": "IC50", "setting": "[9]", "result": "> 25", "unit": "µg/mL"}, {"measurement": "IC50", "setting": "[11]", "result": 3.9, "unit": "µg/mL"}, {"measurement": "CC50", "setting": "[14]", "result": "> 500", "unit": "µg/mL"}]}
{"smiles": "Nc1nc(O)c2ncn([C@@H]3C=C(CCO)[C@@H](O)[C@H]3O)c2n1", "values": [{"measurement": "IC50", "setting": "[9]", "result": "> 25", "unit": "µg/mL"}, {"measurement": "IC50", "setting": "[11]", "result": "> 500", "unit": "µg/mL"}, {"measurement": "CC50", "setting": "[14]", "result": "> 500", "unit": "µg/mL"}]}
{"smiles": "Cc1cn([C@@H]2C=C(CCO)[C@@H](O)[C@H]2O)c(=O)[nH]c1=O", "values": [{"measurement": "IC50", "setting": "[9]", "result": "> 25", "unit": "µg/mL"}, {"measurement": "IC50", "setting": "[11]", "result": "> 500", "unit": "µg/mL"}, {"measurement": "CC50", "setting": "[14]", "result": "> 500", "unit": "µg/mL"}]}
{"smiles": "Nc1ccn([C@@H]2C=C(CCO)[C@@H](O)[C@H]2O)c(=O)n1", "values": [{"measurement": "IC50", "setting": "[9]", "result": "> 25", "unit": "µg/mL"}, {"measurement": "IC50", "setting": "[11]", "result": "> 500", "unit": "µg/mL"}, {"measurement": "CC50", "setting": "[14]", "result": "> 500", "unit": "µg/mL"}]}
{"smiles": "Nc1ncnc2c1ncn2[C@@H]1C=C(CO)[C@@H](O)[C@H]1O", "note": "[NEOPLANOCIN A]", "values": [{"measurement": "CC50", "setting": "[1]", "result": "> 40", "unit": "µg/mL"}, {"measurement": "CC50", "setting": "[2]", "result": 7, "unit": "µg/mL"}, {"measurement": "CC50", "setting": "[3]", "result": 40, "unit": "µg/mL"}, {"measurement": "CC50", "setting": "[4]", "result": 4, "unit": "µg/mL"}, {"measurement": "CC50", "setting": "[5]", "result": "> 70", "unit": "µg/mL"}, {"measurement": "CC50", "setting": "[6]", "result": 0.4, "unit": "µg/mL"}, {"measurement": "CC50", "setting": "[7]", "result": 2, "unit": "µg/mL"}, {"measurement": "CC50", "setting": "[8]", "result": "> 10", "unit": "µg/mL"}, {"measurement": "IC50", "setting": "[9]", "result": 0.74, "unit": "µg/mL"}, {"measurement": "CC50", "setting": "[10]", "result": "> 20", "unit": "µg/mL"}, {"measurement": "IC50", "setting": "[11]", "result": 1, "unit": "µg/mL"}, {"measurement": "CC50", "setting": "[12]", "result": "> 10", "unit": "µg/mL"}, {"measurement": "CC50", "setting": "[13]", "result": 7, "unit": "µg/mL"}, {"measurement": "CC50", "setting": "[14]", "result": 152, "unit": "µg/mL"}, {"measurement": "CC50", "setting": "[15]", "result": "> 40", "unit": "µg/mL"}, {"measurement": "IC50", "setting": "[28]", "result": 0.004, "unit": "µg/mL"}, {"measurement": "CC50", "setting": "[16]", "result": 0.3, "unit": "µg/mL"}, {"measurement": "CC50", "setting": "[17]", "result": 2, "unit": "µg/mL"}, {"measurement": "CC50", "setting": "[18]", "result": 70, "unit": "µg/mL"}, {"measurement": "CC50", "setting": "[19]", "result": 2, "unit": "µg/mL"}, {"measurement": "CC50", "setting": "[20]", "result": 15, "unit": "µg/mL"}, {"measurement": "CC50", "setting": "[21]", "result": 10, "unit": "µg/mL"}, {"measurement": "CC50", "setting": "[22]", "result": "> 10", "unit": "µg/mL"}, {"measurement": "CC50", "setting": "[23]", "result": 0.5, "unit": "µg/mL"}, {"measurement": "CC50", "setting": "[24]", "result": "> 40", "unit": "µg/mL"}, {"measurement": "CC50", "setting": "[25]", "result": 0.7, "unit": "µg/mL"}, {"measurement": "CC50", "setting": "[26]", "result": 9, "unit": "µg/mL"}, {"measurement": "CC50", "setting": "[27]", "result": "> 70", "unit": "µg/mL"}]}
